For this series, the system named is MS2 coat protein. Put plainly: apparent Kd, MS2 coat protein; higher = weaker binding; RNA-MaP array; FMN 200 µM where present. The gist of the method:
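The apparent Kd is the median of filtered binding-curve fits, one per cluster, to green signal normalised to red-channel RNA signal and control-cluster median Fmax. The clusters were on Illumina sequencing chips, and stalled E. coli RNA polymerase had transcribed the designs on them. Titration used SNAP-549-labelled MS2 coat protein from 0.7 or 1.5 nM, doubling to 3 µM, without and then with constant ligand, in 100 mM Tris-HCl pH 7.5, 80 mM KCl, 4 mM MgCl2, BSA, DTT, yeast tRNA and Tween-20.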

Where [1] appears, read: designed as: OFF switch for flavin mononucleotide, no ligand.
Setting [2] is: ligand present: flavin mononucleotide, designed as: OFF switch for flavin mononucleotide.
[3] abbreviates: designed as: ON switch for flavin mononucleotide, no ligand.
[4] abbreviates: ligand present: flavin mononucleotide, designed as: ON switch for flavin mononucleotide.

We go through 48 sequences from the EternaBench riboswitch data.

As a reminder, the apparent Kd is the concentration giving half-maximal binding under the conditions of the assay. Take “GAUUGACAUGAGGAUCACCCAUGUGAGGAUAUCGGCCGGACCUUGUUAGCUUCCACCGCGAGAAGGCACAUAGG”: the “apparent Kd” value came out at 30.9 nM under setting [1] and 41.6 nM under setting [2].

In the case of “UCGAAGAAGCAAGGAUAUCAAUAUUAGCAAAAUAUGACAUGAGGAUCACCCAUGUAAAUAUGGAGUGAGAAGGUGCAAUAAUUU”, the “apparent Kd” value reads like this: under setting [3], 274 nM; under setting [4], 149 nM.

“CUAUGCGGAAUAGGAUAUUCAUUCAUGAGGAUAGAAGAAGGGUUACAUGAGGAUCACCCAUGUAUGCACAUGAGGAUCCCUUAG”: the “apparent Kd” value was found to be 247 nM under setting [1] and 260 nM under setting [2].

For the sequence “ACAUGAGGAUGAGGAUAUUCAUACAUGAGGAUAGAAGAAGGCAUACAUGAGGAUCACCCAUGUAUACACAUGAGGAUCGCCCAU”, the “apparent Kd” value was determined as 37.1 nM under setting [1] and 47.3 nM under setting [2]. For “GAUGACAUGAGGAUCACCCAUGUGAUGGUUUGAGGUGGUUACAGAAGGGACGUAUAGUGGUGUGGUCAGGAUAUGUAGAAUCCU”, the “apparent Kd” value by setting is: under setting [3], 125 nM; under setting [4], 50.9 nM. With “UGAUAGGACAGAGGAUAUACGUGCUAGAGAUACUAGCAAAAUAUCCUCACAUGAGGAUCACCCAUGUAGAAGGCUGUCCUAUCU”, the “apparent Kd” value runs as follows: under setting [1], 18 nM; under setting [2], 83.3 nM. As to “AAUGAGCGAGGAUAUGCAACUGUAUGACCUACGUGUGCCAGACAUGAGGAUCACCCAUGUAGAAGGUGCUUUCC”, the “apparent Kd” value under setting [1] stood at 59.7 nM and the “apparent Kd” value under setting [2] was 51.3 nM. Turning to “AAGAAGUCAGGAUAUCGUUAAUUUAGUUGUUUGUAUUAGUUCGAGAAGGGACAUGAGGAUCACCCAUGUAAGAA”, the “apparent Kd” value turned out to be 35.2 nM under setting [1] and 42.7 nM under setting [2]. On to “CAGCAAUGUAAGAAGGUAUUUAUUAUUAUAUUAUAAGGAUAUUACAUGAGGAUCACCCAUGUAUGAACCAAUAGCUGAAUUAUA”, for which the “apparent Kd” value is, setting by setting: under setting [1], 6.1 nM; under setting [2], 5.88 nM.

Take “UAACCAGUCCAGAAGGUGACGUCUGAAACUAGUCAAGGAUAUGGGUUGGUCCACGGUCGGCUACAUGAGGAUCACCCAUGUACC”: the “apparent Kd” value reads like this: under setting [3], 32.8 nM; under setting [4], 8.33 nM. Take “GACAUGAGGAUCACCCAUGUCCAACCAGAAGGCCAGGAAUCGGACCCGUGUAUCGGGUUCGAGAUGGAGGAUAUGGGCGCCGAA”: the “apparent Kd” value is 78.2 nM under setting [3] and 34.1 nM under setting [4]. Turning to “UACGUACAGAAGAACGCCGGGUCCAGAAGGGACAUGAGGAUCACCCAUGUACCGUUGAUUGCUUGUCAGGAUAUGGACCCGGCC”, the “apparent Kd” value reads like this: under setting [1], 6.32 nM; under setting [2], 21.8 nM. In the case of “GUAGCUAUCGGAGGAUAUUUAUACCGGAAACGGACAUGAGGAUCACCCAUGUGGCGAAAGCCUUGGGAGAAGGCCGAUAGCUAC”, the “apparent Kd” value was 29.7 nM under setting [3] and 4.23 nM under setting [4]. On to “GCCUUAUUGGUCAGGAUAUACAUUUGUUACUCUUUGUAGAAGGGACAUGAGGAUCACCCAUGUACAUUACAUUC”, for which the “apparent Kd” value turned out to be 20.8 nM under setting [1] and 33.5 nM under setting [2].

As to “UGAACUUCAGAGAAGGUCGGAUGGCAACGGUCCGAAGGAUAUCUGGAAACAUGAGGAUCACCCAUGUAACCGGGUGGAUGUCCU”, the “apparent Kd” value came out at 35 nM under setting [1] and 113 nM under setting [2]. Consider “CUGUGACGGUGCGCAAGUGGACGUAGAAGGGUCACAUGAGGAUCACCCAUGUGGGCCUGCUAGUGACAGGAUAUACGUUCGUGC”, for which the “apparent Kd” value under setting [2] worked out at 65.2 nM. “UGUUAGUAGACAGGAUAUUGAAUGUUAAGUAUUAACAUGAGGAUCACCCAUGUAUUUGAUUGGUACAAGAAGGGUCAUGUUUGU”: the “apparent Kd” value under setting [3] is 265 nM and the “apparent Kd” value under setting [4] was 606 nM. For the sequence “GGAUAGGACAGAGGAUAUACGUGCUAGAGAUACUAGCAAAAUUUCCUCACAUGAGGAUCACCCAUGUAGAAGGCUGUCUUAUCG”, the “apparent Kd” value came to 16 nM under setting [1] and 191 nM under setting [2]. “AAAACAUGAGGAUCACCCAUGUAAAGAUCGGUCGAUCAAGGUGAGGAUAUACAAAACUUGAUGGAGUAGAAGGCACUGGGUUGA”: the “apparent Kd” value amounted to 384 nM under setting [3] and 201 nM under setting [4]. In the case of “UGAUCUUGGGUCAGGAUAUGCUGGUAUUUUUGCCAGCAGAAGGGACAUGAGGAUCACCCAUGUUCUUGGUUUUU”, the “apparent Kd” value is, setting by setting: under setting [1], 11.7 nM; under setting [2], 14.9 nM. Turning to “CAUGCGGGCGGGUUUUUGAUACAUGAGGAUCACCCAUGUCUUGAGGAUAUCUUUGCAACACGCCAAGAGAAGGCAAGGCGUUUC”, the “apparent Kd” value came out at 33.6 nM under setting [1] and 107 nM under setting [2]. For the sequence “UUACUCAUGUAAGGAUAUGCAGCCGUGUCGGCUGCAGAAGGUACUAUAAUACAUGAGGAUCACCCAUGUCUAUAAAAUAAAGAC”, the “apparent Kd” value by setting is: under setting [3], 48 nM; under setting [4], 26.8 nM.

Regarding “GCAGACGUGGUGAGGAUAUGCUCUACCUCGGUAGAGCAGAAGGCACAUGAGGAUCACCCAUGUGACUCCUCAUC”, the “apparent Kd” value is, setting by setting: under setting [1], 18.6 nM; under setting [2], 19.2 nM.

For the sequence “UUCUUGGCAGGAUAUGCUUUUUUAGACAUGAGGAUCACCCAUGUGAUGAUUAUUGGUUUUGCAGAAGGGCCUUAAU”, the “apparent Kd” value under setting [1] is 53.6 nM and the “apparent Kd” value under setting [2] is 87.5 nM. Consider “GGAAUACAUGAGGAUCACCCAUGUAAGGAUAUGCUGAUUAAAUUGGAUUAAUUAUGCAGCAGAAGGUACAAAAG”, for which the “apparent Kd” value reads like this: under setting [1], 78.7 nM; under setting [2], 79.6 nM. With “GGGUACCUGACAUGAGGAUCACCCAUGUCGUGCCUCUGCGGCAAGGAUAUGAUCGCUCGUGUAGGUCAGAAGGUGCCGUUGUUA”, the “apparent Kd” value reads like this: under setting [3], 66.2 nM; under setting [4], 6.7 nM. In the case of “UGUAUACAUGAGGAUCACCCAUGUAAGGAUAUGCUUUAUUAUUAUUAUUAUUAUUGUUGCAGAAGGUACAUUGU”, the “apparent Kd” value under setting [1] turned out to be 28.9 nM and the “apparent Kd” value under setting [2] came to 32.1 nM. Regarding “AGGUUGUGAGGAUAUUAGUUAUAUGAAUGGAGGAGUAUGGCUGAGAAGGCACAUGAGGAUCACCCAUGUAGAUC”, the “apparent Kd” value is, setting by setting: under setting [1], 120 nM; under setting [2], 420 nM. On the same counts, the results for “GGAGAUACAUGAGGAUCACCCAUGUAGGAUAUCGGGUAUAUAUAUGGCGAAAGCCAUAUAUAUACCGAGAAGGGCGUACACACC” are 8.59 nM and 8.11 nM. Consider “AUGGACGUCGUAGGAUAUGUAGGAUUCUCCUACAUGAGGAUCACCCAUGUUGACGUGGAGGACGGACAGAAGGACGGUGUCCAU”, for which the “apparent Kd” value under setting [3] is 7.22 nM and the “apparent Kd” value under setting [4] was found to be 4.8 nM. With “ACUGGUCGAGGAUAUACAUUCGUGCUUCGGCACGUAAGGUCACAUGAGGAUCACCCAUGUAGAAGGCGACCAGU”, the “apparent Kd” value under setting [1] worked out at 40.1 nM and the “apparent Kd” value under setting [2] was 207 nM. Turning to “CAUUGACGACAAUUACAUGAGGAUCACCCAUGUUUUGGGAUGCAGGAUAUGUGGUAUAUUAAUUAACAGAAGGGCAAUAAUUUU”, the “apparent Kd” value under setting [3] was found to be 34.7 nM. For “AAGAUGUUAGGAUAUGCUGCUCGUCACAAAAGUGAUGAGUAGCAGAAGGAACAUGAGGAUCACCCAUGUAAAGA”, the “apparent Kd” value runs as follows: under setting [1], 31 nM; under setting [2], 55.3 nM. On the same counts, the results for “UUAAUUAAUUAAUUGCAGUUUACAUGAGGAUCACCCAUGUAUAAGGAUAUGCAGUGGAAUACACUGCAGAAGGUAUACAUCUGC” are 19.5 nM and 35.2 nM. As to “UACAUGAGGAUCACCCAUGUUAACAUGGAGUUGUUAUAUCUGAGAAGGGUAAUAUUACAUUAAGUACAGGAUAUCAAUGAUGUU”, the “apparent Kd” value runs as follows: under setting [1], 45.2 nM; under setting [2], 18.4 nM. “ACUAUACGAGGAUAUACUGACGGGCCUCAGGCGUCCAUCAGACAUGAGGAUCACCCAUGUAGAAGGCGUAUACU”: the “apparent Kd” value reads like this: under setting [1], 85.5 nM; under setting [2], 196 nM.

Consider “AAAUAACAUGUAGGAUAUCCAGCAUUGACCAUCGGAGAAGGACAUGAGGAUCACCCAUGUACCGAUACAAUGGAAUAAGGGAAU”, for which the “apparent Kd” value was determined as 16 nM under setting [1] and 17.9 nM under setting [2]. For “AGACGGAGCUGAGGAUAUUACAUGAGGAUCACCCAUGUAAGUCUCCAGGAAACUGGAGACAAAUGUAAGAAGGCAGCUCCGUCA”, in that order: 19.3 nM and 29.5 nM.

On to “AAUAACAGAGGAUAUACUGUUUUAUGUGUUUGUUAUUUUAAACAUGAGGAUCACCCAUGUAGAAGGCUGAAUGA”, for which the “apparent Kd” value is, setting by setting: under setting [1], 21.5 nM; under setting [2], 24.5 nM. “UAAUAAUUAUGAGGAUAUAUACAACAUGAGGAUCACCCAUGUACCCAUGUAGUAGAAGGCAUAUUUUUAUUUAAUAAUAUAACU”: the “apparent Kd” value reads like this: under setting [3], 60.4 nM; under setting [4], 27.6 nM. For the sequence “UGGUAGUAGGGAGGAUAUGGGAAGAUACAUGAGGAUCACCCAUGUUUAAGAAUGCCGAGAGGCAACUAGAAGGCCCUAGUACCU”, the “apparent Kd” value runs as follows: under setting [3], 324 nM; under setting [4], 23.7 nM. For “AUAAUUUAAGUGAGGAUAUACCUAUGGAAACAUAGGUAGAAGGCACAUGAGGAUCACCCAUGUUUUUACACAAA”, the “apparent Kd” value under setting [1] came out at 17.8 nM and the “apparent Kd” value under setting [2] was 37.9 nM. For “UCUAUAAGAAAAUAGACGAAGUGGCCAGAAGGUGAAUGCCACAUGAGGAUCACCCAUGUUUCGAUCAAGGAUAUGGUUUCUCAC”, the “apparent Kd” value is 383 nM under setting [3] and 99.1 nM under setting [4].

Turning to “GAAGCCUGAGAGAAGGGCCACAUGAGGAUCACCCAUGUGUGCUCUCCUGUGGCAGGAUAUCUAUGGGCUGACUGGCUAAUCCAU”, the “apparent Kd” value worked out at 6.84 nM under setting [1] and 4.6 nM under setting [2]. As for “GUAUAGAUUACAUGAGGAUCACCCAUGUCAGAACGGGUAAUCAGAAGGUAUUAUUAGAGAAAGGGUAAGGAUAUGAUUUUAUAU”, the “apparent Kd” value under setting [3] came out at 598 nM and the “apparent Kd” value under setting [4] was 389 nM. In the case of “UGGGACUAGGGAGGAUAUGGGAAGAUACAUGAGGAUCACCCAUGUUUAAGAAUGCCGAGAGGCAACUAGAAGGCCCUAGUACCU”, the “apparent Kd” value by setting is: under setting [3], 446 nM; under setting [4], 20.4 nM. With “CAUUAAUUCAUUAUAGUUAUUAUACAGGAUAUGUUACAUGAGGAUCACCCAUGUUUUCAUGGUAAACAGAAGGGUAUAUCAAGU”, the “apparent Kd” value runs as follows: under setting [1], 124 nM; under setting [2], 232 nM.

On to “AGUCGGCGAGGAUAUACAUGAGGAUCACCCAUGUAUGAUCCUAGACCUGUAGGUCCAUGUAGAAGGCGCUGACA”, for which the “apparent Kd” value stood at 63.6 nM under setting [1] and 29.1 nM under setting [2].
